According to ChEMBL document CHEMBL3870302, “Computer-aided identification, synthesis and evaluation of substituted thienopyrimidines as novel inhibitors of HCV replication” (Eur J Med Chem, 2016):

Columns and labels:
Hepatitis C virus = test: Antiviral activity against Hepatitis C virus genotype 1b infected in human HuH5.2 cells after 72 hrs by luciferase reporter gene assay; assay type: functional, cell-based, Hepacivirus hominis
Summary of the method: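 Huh 5-2 cells with genotype 1b I389luc-ubi-neo/NS3-3'/5.1 subgenomic replicon, seeded 6 500 cells/well in DMEM/10% FCS without Geneticin, overnight 37 °C. Compound (DMSO stock diluted in medium) in 1:5 four-step or 1:2 eight-step series, 72 h. Cells PBS-washed, lysed 5 min, luciferase luminescence read, converted to % untreated control; EC50 from dose-response curve, mean of ≥2 independent experiments.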

[1] = Cytotoxicity against human HuH5.2 cells assessed as reduction in metabolic activity after 72 hrs by MTS assay; assay type: toxicity, cell-based, Huh-5-2; settings: for CC50 at 72 h: HuH5.2 cells
Summary of the method: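 Run in parallel with the replicon assay: Huh 5-2 replicon cells, 6 500 cells/well, compound series for 72 h at 37 °C, 5% CO2. Medium then replaced with 5% MTS in phenol red-free medium for 1.5 h. Absorbance at 498 nm expressed as % untreated cells; CC50 from dose-response curve as 50% reduction in metabolic activity, mean of ≥2 experiments.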

[2] = Selectivity index, ratio of CC50 for human HuH5.2 cells to EC50 for hepatitis C virus genotype 1b infected in human HuH5.2 cells; assay type: toxicity, cell-based; settings: for selectivity ratio: HuH5.2 cells, read-out: Ratio CC50/EC50
Summary of the method: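 Ratio of CC50 (MTS metabolic read-out, 72 h) to EC50 (replicon luciferase read-out, 72 h), both measured in parallel on Huh 5-2 genotype 1b replicon cells.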

[3] = Inhibition of Hepatitis C virus genotype 1b (con1) full length C-terminal His-tagged NS3 helicase expressed in Escherichia coli Rosette(DE3) assessed as inhibition of 5'-Cy5/3'-IAbRQ-labeled DNA unwinding activity by molecular beacon assay; design: species or system Hepatitis C virus (isolate Con1)
Summary of the method: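 Molecular beacon unwinding assay: 25 mM MOPS pH 6.5, 1.25 mM MgCl2, 5% DMSO, 5 µg/ml BSA, 0.01% Tween20, 0.05 mM DTT, 5 nM fluorescent DNA substrate, 12.5 nM NS3h, 1 mM ATP.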

[4] = Inhibition of protease domain lacking Hepatitis C virus genotype 1b (con1) C-terminal His-tagged NS3 helicase ATP hydrolysis activity using ATP as substrate preincubated followed by substrate addition measured after 15 mins in presence of poly U RNA by malachite green-based assay; design: species or system Hepatitis C virus (isolate Con1)
[5] = Inhibition of protease domain lacking Hepatitis C virus genotype 1b (con1) C-terminal His-tagged NS3 helicase ATP hydrolysis activity using ATP as substrate preincubated followed by substrate addition measured after 15 mins in absence of poly U RNA by malachite green-based assay; design: species or system Hepatitis C virus (isolate Con1)
[6] = Inhibition of Cy5-labeled dT15 DNA binding to Hepatitis C virus genotype 1b (con1) NS3 helicase DNA by fluorescence polarization assay; design: species or system Hepatitis C virus (isolate Con1)
Summary of the method: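 Displacement of NS3h from a DNA oligonucleotide, 15 nM NS3h in 25 mM MOPS pH 7.5, 1.25 mM MgCl2, 0.0025 mg/ml BSA, 0.005% Tween20, 0.025 mM DTT.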

[7] = Hepatitis C virus, genotype 1b, Huh-5-2, 72 h

| SMILES | EC50 (Hepatitis C virus; [7]) [µM] | EC90 (Hepatitis C virus; [7]) [µM] | IC50 [3] [µM] | IC50 [4] [µM] | IC50 [5] [µM] | IC50 [6] [µM] | EC50 (Hepatitis C virus) [µM] | CC50 at 72 h [1] [µM] | selectivity ratio [2] | CC50 ([1]; huh-5-2, 72 h, 72 h) [µM] | Ratio CC50/EC50 [2] |
| --- | --- | --- | --- | --- | --- | --- | --- | --- | --- | --- | --- |
| C/C(=N\Nc1ncnc2sc3ccccc3c12)c1cc(O)ccc1O | 0.475 | 0.897 | > 1000 | – | – | – | – | 21 | 44.2 | – | – |
| Cc1c(Cl)sc2ncnc(NNC(=O)c3ccccc3O)c12 | 0.159 | – | 306 | – | – | – | – | > 8.96 | > 56.1 | – | – |
| O=C(NNc1ncnc2sc3c(c12)CCCC3)c1cc2ccccc2[nH]1 | 20.8 | – | 224 | – | – | – | – | 74.5 | 3.6 | – | – |
| O=C(NNc1ncnc2sc3c(c12)CCC3)c1cc(O)ccc1O | 2.34 | 3.67 | > 1000 | – | – | – | – | 198 | 84.6 | – | – |
| O=C(NNc1ncnc2sccc12)c1cnccn1 | 0.851 | 2.28 | > 1000 | – | – | – | – | 233 | 274 | – | – |
| Cc1ccc2nc(-c3ccc4nc(-c5ccc(N)cc5)sc4c3)sc2c1S(=O)(=O)O | – | – | 10 | 40 | > 200 | 46 | – | – | – | – | – |
| O=C(NNc1ncnc2sc3c(c12)CCCC3)c1ccc2ccccc2n1 | 16.5 | – | > 1000 | – | – | – | – | 40.4 | 2.4 | – | – |
| O=C(NNc1ncnc2sc3c(c12)CCCC3)c1ccccc1O | 0.273 | 0.567 | > 1000 | – | – | – | – | 63.6 | 233 | – | – |
| C/C(=N\Nc1nc(C)nc2sc3c(c12)CCCC3)c1cnccn1 | 0.069 | 0.24 | > 1000 | – | – | – | – | > 3 | > 42.7 | – | – |
| Cc1nc(NNC(=O)c2ccccc2O)c2c3c(sc2n1)CCCC3 | 1.26 | 3.07 | > 1000 | – | – | – | – | 25 | 19.8 | – | – |
| C/C(=N\Nc1ncnc2sc3c(c12)CCCC3)c1cc2ccccc2[nH]1 | 61.2 | > 277 | > 1000 | – | – | – | – | 26 | 0.42 | – | – |
| C/C(=N/Nc1ncnc2sccc12)c1ccccc1O | 4.69 | > 10.6 | > 1000 | – | – | – | – | 80.5 | 17.2 | – | – |
| C/C(=N\Nc1ncnc2sc3ccccc3c12)c1ccccc1O | 0.0861 | 0.421 | > 1000 | > 1000 | – | 827 | – | 11.5 | 134 | – | – |
| O=C(O)C1=CC(=C(c2ccc(O)c(C(=O)O)c2)c2ccc(O)c(C(=O)O)c2)C=CC1=O [AURINTRICARBOXYLIC ACID] | – | – | 0.3 | 5.1 | 3.3 | 2 | – | – | – | – | – |

Continued, in another order:

| EC50 (Hepatitis C virus; [7]) [µM] | EC90 (Hepatitis C virus; [7]) [µM] | IC50 [3] [µM] | IC50 [4] [µM] | IC50 [5] [µM] | IC50 [6] [µM] | EC50 (Hepatitis C virus) [µM] | SMILES | CC50 at 72 h [1] [µM] | selectivity ratio [2] | CC50 ([1]; huh-5-2, 72 h, 72 h) [µM] | Ratio CC50/EC50 [2] |
| --- | --- | --- | --- | --- | --- | --- | --- | --- | --- | --- | --- |
| 0.17 | 0.679 | > 1000 | – | – | – | – | O=C(NNc1ncnc2sc3c(c12)CCCC3)c1nc2ccccc2[nH]1 | 3.14 | 18.5 | – | – |
| 1.18 | 1.44 | > 1000 | – | – | – | – | C/C(=N/Nc1ncnc2sc3c(c12)CCC3)c1ccccn1 | 14 | 11.9 | – | – |
| < 0.697 | – | > 1000 | – | – | – | – | C/C(=N\Nc1ncnc2sc3c(c12)CCCC3)c1ccc2ccccc2n1 | 7.23 | > 10.4 | – | – |
| 1.29 | 3.75 | > 1000 | – | – | – | – | O=C(NNc1ncnc2sc3c(c12)CCCC3)c1cnccn1 | 10.6 | 8.21 | – | – |
| 0.0386 | 0.319 | > 1000 | – | – | – | – | Cc1sc2ncnc(NNC(=O)c3cnccn3)c2c1C | 1.67 | 43.3 | – | – |
| – | – | > 1000 | – | – | – | < 1 | C/C(=N\Nc1ncnc2sc3c(c12)CCCC3)c1cc(O)ccc1O (stereo in doubt; form 1) | – | – | > 141 | > 141 |
